Test results published in ChEMBL document CHEMBL1123146, “Design, synthesis, and evaluation of omega-iodovinyl- and omega-iodoalkyl-substituted methyl-branched long-chain fatty acids” (J Med Chem, 1985).

Assays:
[1] = test system: Rattus norvegicus; experiment: Concentration was measured in heart tissue of unfasted Fischer 344 rats administered intravenously after 60 minute (radiolabeled with [125I]-; assay type: ADME, organism-based; details: in vivo, iv, 1 h
Procedure, shortened: (§1)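 Female Fischer 344 rats, 10-12 weeks old, 170-200 g, with food and water ad libitum. The 125I-fatty acid was taken up in ethanol, added dropwise to stirred 6% BSA at ~40 °C (final ethanol 10%), filtered, and given as 0.5 mL via lateral tail vein under ether anesthesia. Rats were killed by cervical fracture; blood was taken by cardiac puncture. Organs were rinsed, blotted, weighed and gamma-counted against injectate standards to give %ID/g. Five rats per time point.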

[2] = test system: Rattus norvegicus; experiment: Concentration was measured in lungs tissue of unfasted Fischer 344 rats administered intravenously after 10 minute (radiolabeled with [125I]-; assay type: ADME, organism-based, Lung; details: in vivo, iv, 10 min; procedure, shortened: as §1
[3] = test system: Rattus norvegicus; experiment: Concentration was measured in kidney tissue of unfasted Fischer 344 rats administered intravenously after 5 minute (radiolabeled with [125I]-; assay type: ADME, organism-based; details: in vivo, iv, 5 min; procedure, shortened: as §1
[4] = test system: Rattus norvegicus; experiment: Concentration was measured in mean heart/blood tissue of fasted Fischer 344 rats administered intravenously after 60 minute (radiolabeled with [125I]-; details: in vivo, iv, 1 h
[5] = test system: Rattus norvegicus; experiment: Concentration was measured in blood tissue of unfasted Fischer 344 rats administered intravenously after 2 minute (radiolabeled with [125I]-; assay type: ADME, organism-based; details: in vivo, iv, 2 min; procedure, shortened: as §1
[6] = test system: Rattus norvegicus; experiment: Concentration was measured in lungs tissue of unfasted Fischer 344 rats administered intravenously after 60 minute (radiolabeled with [125I]-; assay type: ADME, organism-based, Lung; details: in vivo, iv, 1 h; procedure, shortened: as §1
[7] = test system: Rattus norvegicus; experiment: Concentration was measured in kidney tissue of unfasted Fischer 344 rats administered intravenously after 2 minute (radiolabeled with [125I]-; assay type: ADME, organism-based; details: in vivo, iv, 2 min; procedure, shortened: as §1
[8] = test system: Rattus norvegicus; experiment: Concentration was measured in mean heart/blood tissue of unfasted Fischer 344 rats administered intravenously after 10 minute (radiolabeled with [125I]-; assay type: ADME, organism-based; details: iv, 10 min
Procedure, shortened: (§2)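 Female Fischer 344 rats, five per time point, each given 11 μCi of the ¹²⁵I-labeled fatty acid (~269 mCi/mmol) via a lateral tail vein in 0.5 mL of 6% BSA (10% ethanol) under ether anesthesia. Blood was drawn by cardiac puncture; organs were rinsed, weighed and gamma-counted against injectate standards. Output is % injected dose/g and mean heart/blood ratio.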

[9] = test system: Rattus norvegicus; experiment: Concentration was measured in kidney tissue of unfasted Fischer 344 rats administered intravenously after 60 minute (radiolabeled with [125I]-; assay type: ADME, organism-based; details: in vivo, iv, 1 h; procedure, shortened: as §1
[10] = test system: Rattus norvegicus; experiment: Concentration was measured in liver tissue of unfasted Fischer 344 rats administered intravenously after 60 minute (radiolabeled with [125I]-; assay type: ADME, organism-based; details: in vivo, iv, 1 h; procedure, shortened: as §1
[11] = test system: Rattus norvegicus; experiment: Concentration was measured in blood tissue of unfasted Fischer 344 rats administered intravenously after 5 minute (radiolabeled with [125I]-; assay type: ADME, organism-based; details: in vivo, iv, 5 min; procedure, shortened: as §1
[12] = test system: Rattus norvegicus; experiment: Concentration was measured in blood tissue of unfasted Fischer 344 rats administered intravenously after 60 minute (radiolabeled with [125I]-; assay type: ADME, organism-based; details: in vivo, iv, 1 h; procedure, shortened: as §1
[13] = test system: Rattus norvegicus; experiment: Concentration was measured in heart tissue of unfasted Fischer 344 rats administered intravenously after 10 min (radiolabeled with [125I]-; assay type: ADME, organism-based; details: in vivo, iv; procedure, shortened: as §1
[14] = test system: Rattus norvegicus; experiment: Concentration was measured in thyroid tissue of unfasted Fischer 344 rats administered intravenously after 60 minute (radiolabeled with [125I]-; assay type: ADME, organism-based, Thyroid gland; details: in vivo, iv, 1 h
Procedure, shortened: (§3)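 Female Fischer 344 rats, 10–12 weeks old (170–200 g), with food and water ad libitum, five per time point. The radioiodinated fatty acid was dissolved in ethanol, added to 6% BSA at ~40 °C (final 10% ethanol), filtered, and injected into a lateral tail vein (0.5 mL) under ether anesthesia. Blood was taken by cardiac puncture; organs were rinsed, blotted, weighed and gamma-counted against injectate standards. Output is % injected dose/g.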

[15] = test system: Rattus norvegicus; experiment: Concentration was measured in liver tissue f unfasted Fischer 344 rats administered intravenously after 10 minute (radiolabeled with [125I]-; assay type: ADME, organism-based; details: in vivo, iv, 10 min; procedure, shortened: as §1
[16] = test system: Rattus norvegicus; experiment: Concentration was measured in kidney tissue of unfasted Fischer 344 rats administered intravenously after 10 minute (radiolabeled with [125I]-; assay type: ADME, organism-based; details: in vivo, iv, 10 min; procedure, shortened: as §1
[17] = test system: Rattus norvegicus; experiment: Concentration was measured in liver tissue of unfasted Fischer 344 rats administered intravenously after 5 minute (radiolabeled with [125I]-; assay type: ADME, organism-based; details: in vivo, iv, 5 min; procedure, shortened: as §1
[18] = test system: Rattus norvegicus; experiment: Concentration was measured in thyroid tissue of unfasted Fischer 344 rats administered intravenously after 5 minute (radiolabeled with [125I]-; assay type: ADME, organism-based, Thyroid gland; details: in vivo, iv, 5 min; procedure, shortened: as §3
[19] = test system: Rattus norvegicus; experiment: Concentration was measured in thyroid tissue of unfasted Fischer 344 rats administered intravenously after 10 minute (radiolabeled with [125I]-; assay type: ADME, organism-based, Thyroid gland; details: in vivo, iv, 10 min; procedure, shortened: as §2
[20] = test system: Rattus norvegicus; experiment: Concentration was measured in liver tissue of unfasted Fischer 344 rats administered intravenously after 2 minute (radiolabeled with [125I]-; assay type: ADME, organism-based; details: in vivo, iv, 2 min; procedure, shortened: as §1
[21] = test system: Rattus norvegicus; experiment: Concentration was measured in blood tissue of unfasted Fischer 344 rats administered intravenously after 10 minute (radiolabeled with [125I]-; assay type: ADME, organism-based; details: in vivo, iv, 10 min; procedure, shortened: as §1
[22] = test system: Rattus norvegicus; experiment: Concentration was measured in heart tissue of unfasted Fischer 344 rats administered intravenously after 2 minute (radiolabeled with [125I]-; assay type: ADME, organism-based; details: in vivo, iv, 2 min; procedure, shortened: as §1
[23] = test system: Rattus norvegicus; experiment: Concentration was measured in lungs tissue of unfasted Fischer 344 rats administered intravenously after 5 minute (radiolabeled with [125I]-; assay type: ADME, organism-based, Lung; details: in vivo, iv, 5 min; procedure, shortened: as §1
[24] = test system: Rattus norvegicus; experiment: Concentration was measured in thyroid tissue of unfasted Fischer 344 rats administered intravenously after 2 minute (radiolabeled with [125I]-; assay type: ADME, organism-based, Thyroid gland; details: in vivo, iv, 2 min; procedure, shortened: as §3
[25] = test system: Rattus norvegicus; experiment: Concentration was measured in mean heart/blood tissue of fasted Fischer 344 rats administered intravenously after 5 minute (radiolabeled with [125I]-; details: in vivo, iv, 5 min
[26] = test system: Rattus norvegicus; experiment: Concentration was measured in lungs tissue of unfasted Fischer 344 rats administered intravenously after 2 minute (radiolabeled with [125I]-; assay type: ADME, organism-based, Lung; details: in vivo, iv, 2 min; procedure, shortened: as §1
[27] = species: Rattus norvegicus; experiment: Specific activity was determined with radioiodinated iodine-125; assay type: functional
[28] = test system: Rattus norvegicus; experiment: Concentration was measured in mean heart/blood tissue of unfasted Fischer 344 rats administered intravenously after 2 minute (radiolabeled with [125I]-; assay type: ADME, organism-based; details: in vivo, iv, 2 min
[29] = test system: Rattus norvegicus; experiment: Concentration was measured in heart tissue of unfasted Fischer 344 rats administered intravenously after 5 minute (radiolabeled with [125I]-; assay type: ADME, organism-based; details: in vivo, iv, 5 min; procedure, shortened: as §1

- Distribution [1]: 0.95%
- Distribution [2]: 1.16%
- Distribution [3]: 1.06%
- Distribution [4]: 1.32%
- Distribution [5]: 2.47%
- Distribution [6]: 0.68%
- Distribution [7]: 1.35%
- Distribution [8]: 1.35%
- Distribution [9]: 0.59%
- Distribution [10]: 0.95%
- Distribution [11]: 1.43%
- Distribution [12]: 0.72%
- Distribution [13]: 1.77%
- Distribution [14]: 217%
- Distribution [15]: 2.54%
- Distribution [16]: 0.96%
- Distribution [17]: 2.5%
- Distribution [18]: 30.2%
- Distribution [19]: 43.3%
- Distribution [20]: 3.93%
- Distribution [21]: 1.31%
- Distribution [22]: 2.68%
- Distribution [23]: 1.03%
- Distribution [24]: 22.5%
- Distribution [25]: 1.35%
- Distribution [26]: 1.75%
- Distribution [28]: 1.09%
- Distribution [29]: 1.93%
SMILES: CC(CCCCCCCCCCCCCCI)CC(=O)O (centres undefined)
- Specific activity [27]: 0.269 Ci mM-1
